Results: ChEMBL document CHEMBL3797175, “Discovery of 6-(difluoro(6-(4-fluorophenyl)-[1,2,4]triazolo[4,3-b][1,2,4]triazin-3-yl)methyl)quinoline as a highly potent and selective c-Met inhibitor” (Eur J Med Chem, 2016)
Active and inactive are the calls of the source. The rule behind the calls is not given here.

Experiments:
[1] = molecular target: T1, Hepatocyte growth factor receptor (Homo sapiens, UniProt P08581); experiment: Inhibition of recombinant c-Met (unknown origin) using poly (Glu, Tyr) 4:1 as substrate incubated for 60 mins by ELISA
[2] = Tmax in Sprague-Dawley rat at 10 mg/kg, po administered as single dose; type: ADME, organism-based; details: in vivo
In short: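 Male Sprague-Dawley rats (n=3), single dose. IV 2 mg/kg in 1% DMA/9% Cremophor/90% saline; PO 10 mg/kg in 0.5% CMC-Na. For one compound, IV 10 mg/kg in DMSO/Tween 80/PEG40 and PO 10 mg/kg in 10% DMSO/5% Tween 80/85% saline.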

[3] = Antitumor activity against human EBC1 cells xenografted in athymic nude mouse assessed as tumor growth inhibition at 12.5 mg/kg, po bid for 21 days measured twice a week during compound dosing relative to control; type: functional; details: EBC-1, po, 504 h, read-out: TGI
In short: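 Nude mice bearing s.c. tumours. Cells were first grown s.c. to 700–800 mm³, then 1.5 mm³ fragments were transplanted s.c. into the right flank. Mice were randomised at 100–200 mm³ (n=6 treated, n=12 vehicle) and dosed orally twice daily for 21 days. Caliper measurement twice weekly; TV = length×width²/2. TGI taken on the final day versus vehicle; Student's t test.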

[4] = system: Epidermal growth factor receptor (Homo sapiens), P00533 [L858R,T790M]; experiment: Inhibition of EGFR T790M/L858R double mutant (unknown origin) using poly (Glu, Tyr) 4:1 as substrate at 1000 nM incubated for 60 mins by ELISA relative to control; type: protein assay
In short: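 Recombinant kinase, ELISA on a poly(Glu,Tyr)4:1 coat (20 μg/mL). 10 μmol/L ATP in HEPES pH 7.4 with MgCl2, MnCl2, Na3VO4 and DTT; 1% DMSO. Reaction 60 min at 37 °C. Phosphotyrosine detected with PY99 and HRP anti-mouse IgG, o-phenylenediamine substrate, A490. Inhibition % versus DMSO control; two separate experiments.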

[5] = Selectivity ratio of IC50 for human AGS cells to IC50 for mouse BAF3 cells expressing TPR-MET; type: ADME, cell-based
In short: (§1)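 Both IC50s in each ratio come from one proliferation assay. Cells were seeded and exposed the next day to a range of concentrations for 72 h, then read by SRB or MTT. IC50s were fitted by four-parameter concentration–response, with each concentration at least in triplicate and at least 2 experiments. BaF3/TPR-Met is murine pre-B BaF3 transfected with TPR-MET and puromycin-selected.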

[6] = Selectivity ratio of IC50 for human SNU16 cells to IC50 for human EBC1 cells; type: ADME, cell-based; details: snu-16
[7] = Selectivity ratio of IC50 for human SNU16 cells to IC50 for mouse BAF3 cells expressing TPR-MET; type: ADME, cell-based
[8] = molecular target: Fibroblast growth factor receptor 1 (Homo sapiens) (UniProt P11362); experiment: Inhibition of recombinant FGFR1 (unknown origin) using poly (Glu, Tyr) 4:1 as substrate at 1000 nM incubated for 60 mins by ELISA relative to control
In short: (§2)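 Recombinant tyrosine kinases assayed on wells precoated with poly(Glu,Tyr)4:1 (20 µg/mL). ATP 10 µmol/L in HEPES pH 7.4 buffer with MgCl2, MnCl2, Na3VO4 and DTT; compound in 1% DMSO, 1% DMSO as control. Reaction 60 min at 37 °C. Phosphotyrosine detected with PY99 and HRP anti-mouse, o-phenylenediamine, A490. Inhibition % relative to control; two experiments.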

[9] = molecular target: Ephrin type-A receptor 2 (Homo sapiens) (UniProt P29317); experiment: Inhibition of recombinant EPHA2 (unknown origin) using poly (Glu, Tyr) 4:1 as substrate at 1000 nM incubated for 60 mins by ELISA relative to control; in short: as §2
[10] = molecular target: T1, Hepatocyte growth factor receptor; experiment: Inhibition of c-Met in human MKN45 cells assessed as reduction in AKT phosphorylation at Serine 473 at 10 nM after 1 hr by Western blot analysis; type: cell-based; details: MKN-45
In short: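 EBC-1 or MKN45 cells treated with compound 1 h at 37 °C without HGF, then lysed in 1× SDS sample buffer. Lysates run on 10% SDS-PAGE and transferred to nitrocellulose. Probed with antibodies to c-Met, phospho-c-Met, phospho-ERK1/2, phospho-AKT, AKT and GAPDH, then HRP secondary. ECL detection.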

[11] = molecular target: TPR/MET fusion protein (Mus musculus) (UniProt P16056+F6ZDS4); experiment: Inhibition of TPR-MET in mouse BAF3 cells assessed as reduction in ERK phosphorylation at Threonine 202 at 10 nM after 1 hr by Western blot analysis; type: cell-based
In short: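 BaF3 stably expressing TPR-MET (puromycin-selected), grown with IL-3-conditioned medium. Treated 1 h at 37 °C, lysed in SDS sample buffer. 10% SDS-PAGE and immunoblot for phospho-c-Met, phospho-ERK1/2, phospho-AKT and totals; ECL detection.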

[12] = Antiproliferative activity against human SMMC7721 cells after 72 hrs by SRB or MTT assay; type: functional, cell-based; details: SMMC-7721, 72 h
In short: (§3)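 Cells seeded, exposed next day to a range of concentrations for 72 h. Growth read by sulforhodamine B or MTT. IC50 from four-parameter concentration-response fit. Each concentration tested at least in triplicate, with at least 2 experiments.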

[13] = Antiproliferative activity against human HCT116 cells after 72 hrs by SRB or MTT assay; type: functional, cell-based; details: HCT-116, 72 h; in short: as §3
[14] = system: NCI-H596; experiment: Antiproliferative activity against human NCI-H596 cells after 72 hrs by SRB or MTT assay; type: functional, cell-based; details: NCI-H596, 72 h; in short: as §3
[15] = Antiproliferative activity against human NCI-H3122 cells after 72 hrs by SRB or MTT assay; type: functional, cell-based; details: NCI-H3122, 72 h; in short: as §3
[16] = Antiproliferative activity against human BGC823 cells after 72 hrs by SRB or MTT assay; type: functional, cell-based; details: BGC-823, 72 h; in short: as §3
[17] = Antiproliferative activity against human SPCA1 cells after 72 hrs by SRB or MTT assay; type: functional, cell-based; details: SPCA1, 72 h; in short: as §3
[18] = Selectivity ratio of IC50 for human SMMC7721 cells to IC50 for human EBC1 cells; type: ADME, cell-based; details: smmc-7721
In short: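 Each cell line was seeded in 96-well plates, then exposed the next day to a range of compound concentrations for 72 h. Growth was read by SRB or MTT assay, and IC50 was fitted by a four-parameter concentration-response curve. Each concentration was run at least in triplicate, in at least 2 experiments. BaF3/TPR-Met are murine pre-B BaF3 cells transfected with TPR-MET cDNA and selected in puromycin.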

[19] = Selectivity ratio of IC50 for human NCI-HCC827 cells to IC50 for human MKN45 cells; type: ADME, cell-based; details: mkn-45; in short: as §1
[20] = Selectivity ratio of IC50 for human NCI-H1299 cells to IC50 for mouse BAF3 cells expressing TPR-MET; type: ADME, cell-based; in short: as §1
[21] = Selectivity ratio of IC50 for human NCI-H596 cells to IC50 for mouse BAF3 cells expressing TPR-MET; type: ADME, cell-based; in short: as §1
[22] = Selectivity ratio of IC50 for human SPCA4 cells to IC50 for human MKN45 cells; type: ADME, cell-based, SPC-A4; details: SPCA4 cells versus MKN45 cells

T1 sequence (P08581 whole entry): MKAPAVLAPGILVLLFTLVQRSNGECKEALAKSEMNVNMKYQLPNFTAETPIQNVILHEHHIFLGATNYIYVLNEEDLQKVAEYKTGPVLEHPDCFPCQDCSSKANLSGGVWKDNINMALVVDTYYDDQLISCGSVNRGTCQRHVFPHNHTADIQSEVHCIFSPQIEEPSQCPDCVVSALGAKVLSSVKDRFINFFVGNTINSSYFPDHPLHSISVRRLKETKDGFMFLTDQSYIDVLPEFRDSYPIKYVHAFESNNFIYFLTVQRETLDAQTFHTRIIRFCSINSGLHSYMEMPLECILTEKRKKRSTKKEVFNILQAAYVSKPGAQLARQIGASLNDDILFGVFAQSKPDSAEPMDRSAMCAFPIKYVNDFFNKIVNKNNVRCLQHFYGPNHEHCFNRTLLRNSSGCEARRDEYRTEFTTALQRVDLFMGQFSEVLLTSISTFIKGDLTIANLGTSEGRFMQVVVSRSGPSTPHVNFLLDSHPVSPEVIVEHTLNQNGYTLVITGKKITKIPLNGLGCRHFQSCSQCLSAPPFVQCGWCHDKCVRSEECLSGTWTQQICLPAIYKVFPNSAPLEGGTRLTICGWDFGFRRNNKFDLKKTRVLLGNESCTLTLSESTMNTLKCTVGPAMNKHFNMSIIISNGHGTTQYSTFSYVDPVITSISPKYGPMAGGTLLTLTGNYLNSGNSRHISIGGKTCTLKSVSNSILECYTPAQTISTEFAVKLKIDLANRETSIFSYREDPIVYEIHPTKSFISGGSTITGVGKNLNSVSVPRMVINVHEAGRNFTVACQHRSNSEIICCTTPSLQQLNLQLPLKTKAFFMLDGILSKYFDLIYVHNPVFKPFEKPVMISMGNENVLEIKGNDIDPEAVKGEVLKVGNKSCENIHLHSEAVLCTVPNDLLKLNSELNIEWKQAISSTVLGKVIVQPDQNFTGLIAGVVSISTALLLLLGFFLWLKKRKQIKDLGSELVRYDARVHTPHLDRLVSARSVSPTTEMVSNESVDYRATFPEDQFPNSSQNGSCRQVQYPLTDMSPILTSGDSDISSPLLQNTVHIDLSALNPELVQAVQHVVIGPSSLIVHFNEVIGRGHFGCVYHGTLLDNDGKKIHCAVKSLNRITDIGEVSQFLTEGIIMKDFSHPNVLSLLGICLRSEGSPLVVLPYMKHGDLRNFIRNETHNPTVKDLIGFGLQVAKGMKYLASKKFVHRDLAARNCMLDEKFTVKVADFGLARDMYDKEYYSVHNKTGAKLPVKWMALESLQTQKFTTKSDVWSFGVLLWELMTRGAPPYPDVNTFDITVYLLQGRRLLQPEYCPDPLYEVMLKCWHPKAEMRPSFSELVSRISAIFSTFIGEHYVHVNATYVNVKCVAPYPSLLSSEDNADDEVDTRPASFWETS
Sequence of Ephrin type-A receptor 2 (Homo sapiens) (P29317 whole entry): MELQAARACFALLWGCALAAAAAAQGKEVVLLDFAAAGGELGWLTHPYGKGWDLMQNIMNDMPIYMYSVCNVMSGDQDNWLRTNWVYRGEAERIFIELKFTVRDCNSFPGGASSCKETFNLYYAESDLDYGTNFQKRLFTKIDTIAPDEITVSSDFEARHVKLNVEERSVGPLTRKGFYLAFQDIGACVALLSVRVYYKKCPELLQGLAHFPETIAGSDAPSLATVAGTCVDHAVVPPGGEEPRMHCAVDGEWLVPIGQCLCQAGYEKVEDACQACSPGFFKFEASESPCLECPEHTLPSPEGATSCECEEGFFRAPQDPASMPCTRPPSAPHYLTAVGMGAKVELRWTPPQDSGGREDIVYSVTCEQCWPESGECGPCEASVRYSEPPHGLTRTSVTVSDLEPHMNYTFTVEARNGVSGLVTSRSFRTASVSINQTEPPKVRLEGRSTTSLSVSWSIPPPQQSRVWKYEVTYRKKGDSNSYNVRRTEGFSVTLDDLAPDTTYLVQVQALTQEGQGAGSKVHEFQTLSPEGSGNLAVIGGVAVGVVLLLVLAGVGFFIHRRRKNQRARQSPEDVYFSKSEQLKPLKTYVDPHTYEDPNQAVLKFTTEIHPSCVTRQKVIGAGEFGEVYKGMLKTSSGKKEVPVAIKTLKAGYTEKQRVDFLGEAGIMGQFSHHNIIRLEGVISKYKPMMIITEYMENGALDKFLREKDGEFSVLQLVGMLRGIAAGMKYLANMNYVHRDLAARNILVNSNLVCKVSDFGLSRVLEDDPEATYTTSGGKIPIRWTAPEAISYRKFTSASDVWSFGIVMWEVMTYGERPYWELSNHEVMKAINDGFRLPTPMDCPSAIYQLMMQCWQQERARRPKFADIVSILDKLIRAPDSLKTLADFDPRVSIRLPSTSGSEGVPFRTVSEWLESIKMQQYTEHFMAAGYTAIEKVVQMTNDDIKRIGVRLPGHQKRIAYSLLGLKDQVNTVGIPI
Sequence of Fibroblast growth factor receptor 1 (Homo sapiens) (P11362 22-822 limits assumed): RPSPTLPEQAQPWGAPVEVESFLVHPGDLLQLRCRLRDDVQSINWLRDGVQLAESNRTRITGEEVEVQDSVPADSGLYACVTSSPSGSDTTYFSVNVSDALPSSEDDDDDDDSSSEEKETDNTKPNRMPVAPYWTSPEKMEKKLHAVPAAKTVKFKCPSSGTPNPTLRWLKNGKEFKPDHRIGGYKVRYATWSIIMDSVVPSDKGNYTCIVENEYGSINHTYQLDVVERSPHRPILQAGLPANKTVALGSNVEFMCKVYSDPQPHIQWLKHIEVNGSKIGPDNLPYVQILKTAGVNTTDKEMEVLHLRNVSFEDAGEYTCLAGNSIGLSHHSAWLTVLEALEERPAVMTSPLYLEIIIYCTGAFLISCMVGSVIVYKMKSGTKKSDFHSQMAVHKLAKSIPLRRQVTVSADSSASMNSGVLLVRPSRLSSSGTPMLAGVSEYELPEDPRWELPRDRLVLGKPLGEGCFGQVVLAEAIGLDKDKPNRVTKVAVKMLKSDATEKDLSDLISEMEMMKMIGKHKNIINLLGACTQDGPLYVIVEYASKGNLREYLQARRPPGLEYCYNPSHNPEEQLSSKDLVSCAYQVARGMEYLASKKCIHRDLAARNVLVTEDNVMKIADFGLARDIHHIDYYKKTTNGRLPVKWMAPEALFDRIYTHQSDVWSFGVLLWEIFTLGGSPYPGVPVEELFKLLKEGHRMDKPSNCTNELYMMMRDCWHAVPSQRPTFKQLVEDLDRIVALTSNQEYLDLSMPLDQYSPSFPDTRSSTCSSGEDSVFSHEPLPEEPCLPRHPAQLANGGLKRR
Sequence of Epidermal growth factor receptor (Homo sapiens), P00533 [L858R,T790M] (P00533 whole entry T790M/L858R, looked up): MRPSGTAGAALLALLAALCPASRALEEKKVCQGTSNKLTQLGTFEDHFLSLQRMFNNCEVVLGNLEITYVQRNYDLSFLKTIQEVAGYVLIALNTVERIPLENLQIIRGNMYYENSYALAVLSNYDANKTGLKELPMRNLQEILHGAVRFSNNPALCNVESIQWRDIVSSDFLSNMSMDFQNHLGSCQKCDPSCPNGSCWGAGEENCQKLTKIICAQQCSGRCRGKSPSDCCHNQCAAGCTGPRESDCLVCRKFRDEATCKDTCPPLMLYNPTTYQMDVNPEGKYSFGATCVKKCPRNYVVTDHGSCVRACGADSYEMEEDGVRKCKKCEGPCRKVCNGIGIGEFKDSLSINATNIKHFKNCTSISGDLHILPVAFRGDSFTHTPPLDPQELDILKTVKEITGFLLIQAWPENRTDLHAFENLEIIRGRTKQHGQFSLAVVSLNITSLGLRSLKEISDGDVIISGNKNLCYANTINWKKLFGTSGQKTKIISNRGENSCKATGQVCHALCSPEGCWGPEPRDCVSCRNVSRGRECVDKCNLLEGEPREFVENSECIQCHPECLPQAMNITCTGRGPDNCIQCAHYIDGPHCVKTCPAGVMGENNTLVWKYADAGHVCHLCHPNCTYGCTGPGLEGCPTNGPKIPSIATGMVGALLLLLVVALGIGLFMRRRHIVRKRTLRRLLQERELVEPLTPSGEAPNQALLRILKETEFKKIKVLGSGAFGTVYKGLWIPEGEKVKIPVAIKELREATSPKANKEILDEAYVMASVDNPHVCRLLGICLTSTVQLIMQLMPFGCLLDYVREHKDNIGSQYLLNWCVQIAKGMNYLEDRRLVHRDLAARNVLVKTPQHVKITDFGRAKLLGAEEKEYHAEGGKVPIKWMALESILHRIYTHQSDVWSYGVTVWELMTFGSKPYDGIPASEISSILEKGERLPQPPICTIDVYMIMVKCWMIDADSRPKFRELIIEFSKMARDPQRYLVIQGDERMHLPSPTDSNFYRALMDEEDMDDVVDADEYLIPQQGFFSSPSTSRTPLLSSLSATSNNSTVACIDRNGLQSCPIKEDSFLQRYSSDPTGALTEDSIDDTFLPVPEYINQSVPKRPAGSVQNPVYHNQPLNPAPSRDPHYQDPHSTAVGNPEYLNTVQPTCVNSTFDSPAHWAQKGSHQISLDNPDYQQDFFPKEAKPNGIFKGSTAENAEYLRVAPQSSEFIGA

Compound: Fc1ccc(-c2cnc3nnc(C(F)(F)c4ccc5ncccc5c4)n3n2)cc1
- IC50 [1]: 0.00024 µM
- Tmax [2]: 1 h
- inhibition in vivo at 12.5 mg/kg [3]: 75.6%
- inhibition [4]: 28.9%
- Ratio IC50 [5]: 10000
- Ratio IC50 [6]: 10000
- Ratio IC50 [7]: 10000
- inhibition [8]: 12.8%
- inhibition [9]: 6.1%
- inhibition [10]: Active
- inhibition [11]: Active
- IC50 [12]: > 10 µM
- IC50 [13]: > 10 µM
- IC50 [14]: > 10 µM
- IC50 [15]: > 10 µM
- IC50 [16]: > 10 µM
- IC50 [17]: > 10 µM
- Ratio IC50 [18]: 10000
- Ratio IC50 [19]: 10000
- Ratio IC50 [20]: 10000
- Ratio IC50 [21]: 10000
- selectivity ratio [22]: > 10000
